Source: ChEMBL document CHEMBL1155030, “Design of novel cyclic altered peptide ligands of myelin basic protein MBP83-99 that modulate immune responses in SJL/J mice” (J Med Chem, 2008)
Calls of active or inactive are those of the source. No cut-off for these calls is given here. Where a SMILES comes first, the peptide text is derived from it.

What was measured:
[1] = Effect on MBP83-99 peptide-induced SJL/J mouse spleen cells proliferation assessed as [3H]thymidine incorporation after 6 days; type: tissue-based; details: 144 h
Outline: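 Spleen cells taken 28 days after immunization of female 6-8 week SJL/J mice with native MBP83-99 in CFA. 1 × 10^5 cells/well were cultured 1-6 days at 37 °C with recall peptide (10 µg/ml); cells alone served as background. 1 µCi [3H]thymidine was added per well, 6 h before harvest, one plate per day. Reported as mean cpm of triplicate wells, three mice per group.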

spleen = assay: Increase in MBP83-99 peptide-induced IL4 production in SJL/J mouse spleen cells assessed per 0.5 million cells after 24 hrs by ELISpot analysis; type: functional, cell-based
Outline: (§1)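 Female SJL/J mice immunized with peptide in CFA or with peptide conjugated to reduced mannan (50 µg intradermal, days 0 and 14). Spleens taken at day 28. 5 × 10^5 cells/well were incubated 24 h at 37 °C with 10 µg/mL recall peptide on anti-IL-4-coated plates, then developed with biotin anti-IL-4, streptavidin-ALP and a colorimetric substrate. Triplicate wells. Reported as SFU/0.5 million cells minus cells-alone background.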

[2] = Induction of IL4 production in SJL/J mouse spleen cells assessed as spot forming unit per 0.5 million cells by ELISpot analysis; type: functional; outline: as §1

Row | Compound | Activity [1] | Activity (spleen) | Activity [2]
1 | CC[C@H](C)[C@H](NC(=O)[C@H](CC(N)=O)NC(=O)[C@H](CCCCN)NC(=O)[C@H](Cc1ccccc1)NC(=O)[C@H](Cc1ccccc1)NC(=O)[C@H](Cc1c[nH]cn1)NC(=O)[C@@H](NC(=O)[C@@H](NC(=O)[C@@H]1CCCN1C(=O)[C@H](CC(N)=O)NC(=O)[C@@H](N)CCC(=O)O)C(C)C)C(C)C)C(=O)N[C@H](C(=O)N[C@H](C(=O)N1CCC[C@H]1C(=O)N[C@@H](CCCNC(=N)N)C(=O)N[C@H](C(=O)N1CCC[C@H]1C(=O)O)[C@@H](C)O)[C@@H](C)O)C(C)C | Active |  | 
2 | H-ENPVVHFFANIVTPRTP-OH |  | inactive | 600
3 | CC[C@H](C)[C@@H]1NC(=O)[C@H](CC(N)=O)NC(=O)[C@H](C)NC(=O)[C@H](Cc2ccccc2)NC(=O)[C@H](Cc2ccccc2)NC(=O)[C@H](Cc2cnc[nH]2)NC(=O)[C@H](C(C)C)NC(=O)[C@H](C(C)C)NC(=O)[C@@H]2CCCN2C(=O)[C@H](CC(N)=O)NC(=O)[C@H](CCC(=O)O)NC(=O)[C@@H]2CCCN2C(=O)[C@H]([C@@H](C)O)NC(=O)[C@H](CCCNC(=N)N)NC(=O)[C@@H]2CCCN2C(=O)[C@H]([C@@H](C)O)NC(=O)[C@H](C(C)C)NC1=O (cyclo(ANIVTPRTPENPVVHFF)) |  |  | 70
4 | CC[C@H](C)[C@H](NC(=O)[C@H](CC(N)=O)NC(=O)[C@H](CCCCN)NC(=O)[C@H](Cc1ccccc1)NC(=O)[C@H](Cc1ccccc1)NC(=O)[C@H](Cc1cnc[nH]1)NC(=O)[C@@H](NC(=O)[C@@H](NC(=O)[C@@H]1CCCN1C(=O)[C@H](CC(N)=O)NC(=O)[C@@H](N)CCC(=O)O)C(C)C)C(C)C)C(=O)N[C@H](C(=O)N[C@H](C(=O)N1CCC[C@H]1C(=O)N[C@@H](CCCNC(=N)N)C(=O)N[C@H](C(=O)N1CCC[C@H]1C(=O)O)[C@@H](C)O)[C@@H](C)O)C(C)C |  | inactive | 
